Published values from different studies.
Each line is one published result; the experiments were not run side by side. Converted amounts (≈) assume the structure as drawn.

With `C[C@@H](Oc1cc(-n2cnc3ccc(OCC4CCN(C)CC4)cc32)sc1C(N)=O)c1ccccc1C(F)(F)F` the EC50 was 15.8 nM (Trypanosoma brucei; parasite growth).
`COC(=O)c1ccc2c(c1)C(=Cc1cc(Br)c(O)c(Br)c1)C(=O)N2` has an IC50 of 6700 nM (Plasmodium berghei; parasite growth, luciferase; human; liver stage).
For `CS(=O)(=O)CCNCc1nc(-c2ccc3ncnc(Nc4ccc(OCc5cccc(C(F)(F)F)c5)cc4)c3c2)cs1`, the EC50 was 3160 nM (Trypanosoma brucei; parasite growth).
`O=C(O)CCc1ccccc1Oc1ccc(-c2noc(-c3ccc(O)cc3)n2)cc1` gave an MIC of greater than 32 µg/mL (Enterococcus faecium; microbial growth, broth dilution; 24 h).
With `NS(=O)(=O)c1ccc(N/N=C2\C(=O)Nc3ccc(Cl)cc32)cc1` the EC50 was 1580 nM (Trypanosoma brucei; parasite growth).
`O=C(Nc1ccccc1-c1ccc(F)c(F)c1)c1nccnc1C(F)(F)F` has an EC50 of 0.057 µg/mL (Alternaria brassicicola; microbial growth).
For `Cl.Oc1cccc2c1[nH]c1c(C3=CC4(O)CC/C=C\CCCCN5CCC3C3(CC6/C=C\CCCCN6C43)C5)nccc12` (single isomer, unassigned; (+)), the IC50 was 0.22 µg/mL (Mycobacterium intracellulare; microbial growth, resazurin; ATCC23068).
With `Cl.Oc1ccc(-c2nc(-c3ccc(Oc4ccc5c(c4)CNCC5)cc3)no2)cc1` the MIC was 4 µg/mL (Enterococcus faecium; microbial growth, broth dilution; 24 h).
`CS(=O)(=O)c1ccc(/C=C/c2nc3ccccc3c(=O)n2-c2cccc(C(=O)O)c2)cc1` has an MIC of greater than 128 µg/mL (Enterococcus faecium; microbial growth, broth dilution; NCTC7171).
`C[C@@H]1[C@H](O)[C@@H](C)/C=C/C=C/C=C/C=C/C=C/C=C/C=C/[C@H](O[C@@H]2O[C@H](C)[C@@H](O)[C@H](N)[C@@H]2O)C[C@@H]2O[C@](O)(C[C@@H](O)C[C@@H](O)[C@H](O)CC[C@@H](O)C[C@@H](O)CC(=O)O[C@H]1C)C[C@H](O)[C@H]2C(=O)O` has an IC50 of 300 nM (Candida albicans; microbial growth; ATCC90028).
`C[N+](C)(C)CCCc1ccc(Oc2ccc(-c3noc(-c4ccc(O)cc4)n3)cc2)cc1.[I-]` gave an MIC of 16 µg/mL (Enterococcus faecium; microbial growth, broth dilution; 24 h).
With `CS(=O)(=O)NCc1cccc(-n2c(/C=C/c3ccc(C#N)cc3)nc3ccccc3c2=O)c1` the MIC was greater than 128 µg/mL (Enterococcus faecium; microbial growth, broth dilution; NCTC7171).
`Cl.NCCc1ccccc1Oc1ccc(-c2noc(-c3ccc(O)cc3)n2)cc1` has an MIC of 8 µg/mL (Enterococcus faecium; microbial growth, broth dilution; 24 h).
`O=C(O)c1cn(C2CC2)c2cc(N3CCNCC3)c(F)cc2c1=O` has an IC50 of 690 nM (Mycobacterium intracellulare; microbial growth; ATCC23068).
`COc1cc2c(cc1Nc1nc(Nc3cccc(F)c3C(N)=O)c3cc[nH]c3n1)N(C(=O)CN1CCN(C(C)C)CC1)CC2` has an EC50 of 200 nM (Trypanosoma brucei; parasite growth).
For `COCCNc1ccc(-c2nc(-c3ccc(Oc4ccccc4)cc3)no2)cc1`, the MIC was greater than 32 µg/mL (Enterococcus faecium; microbial growth, broth dilution; 24 h).
`CCCCCCCCCCCCCC(O)CC(O)CO` (stereo not shown) gave an IC50 of greater than 200 µg/mL (Candida albicans; microbial growth, broth dilution; ATCC90028).
For `C[C@@H]1[C@H](O)[C@@H](C)/C=C/C=C/C=C/C=C/C=C/C=C/C=C/[C@H](O[C@@H]2O[C@H](C)[C@@H](O)[C@H](N)[C@@H]2O)C[C@@H]2O[C@](O)(C[C@@H](O)C[C@@H](O)[C@H](O)CC[C@@H](O)C[C@@H](O)CC(=O)O[C@H]1C)C[C@H](O)[C@H]2C(=O)O`, the MFC was 1.25 µg/mL (≈ 1.35 µM) (Candida albicans; microbial killing; ATCC90028).
`NS(=O)(=O)c1ccc(NC=C2C(=O)Nc3ccc4ncsc4c32)cc1` gave an EC50 of 12600 nM (Trypanosoma brucei; parasite growth).
With `CCn1c(-c2nonc2N)nc2c(C#CC(C)(C)O)ncc(OC3CCNCC3)c21` the IC50 was 7300 nM (Plasmodium berghei; parasite growth, luciferase; human; liver stage).
With `CC(C)Oc1c(-n2cc(-c3ccc(NC(=O)C(CC(N)=O)NC(=O)c4ccc(NC(=O)c5ccc(C#N)cc5)cc4)cc3)nn2)ccc(C(=O)Nc2ccc(C(=O)O)cc2)c1O` (stereo not shown) the MIC was 0.5 µg/mL (≈ 0.598 µM) (Citrobacter freundii; microbial growth; DSM30039).
`Cl.NCc1ccccc1Oc1ccc(-c2noc(-c3ccc(O)cc3)n2)cc1` has an MIC of 8 µg/mL (Enterococcus faecium; microbial growth, broth dilution; 24 h).
For `CC(C)Oc1c(NC(=O)c2ccc(NC(=O)c3ccc(NC(=O)[C@H](CC(N)=O)NC(=O)c4ccc(NC(=O)c5ccc(C#N)s5)cc4)cc3)c(OC(C)C)c2O)ccc(C(=O)O)c1O`, the MIC was 0.5 µg/mL (≈ 0.561 µM) (Citrobacter freundii; microbial growth; DSM30039).
`Cc1ccc2c(-c3ccnc(Nc4ccccc4)n3)c(-c3ccc(F)cc3)nn2n1` gave an IC50 of 5500 nM (Plasmodium berghei; parasite growth, luciferase; human; liver stage).
The IC50 of `C#CCCCCCCCCC=CCC(O)CC(O)CO` (stereo not shown) is reported as greater than 200 µg/mL (Mycobacterium intracellulare; microbial growth, resazurin; ATCC23068).
The IC50 of `COc1ccc(-c2nn3ncccc3c2-c2ccnc(Nc3ccc4c(c3)OCCO4)n2)cc1` is reported as 3500 nM (Plasmodium berghei; parasite growth, luciferase; human; liver stage).
With `CC(=O)OCC#Cc1ccc(/C=C/c2nc3ccccc3c(=O)n2-c2cccc(C(=O)O)c2)cc1` the MIC was greater than 128 µg/mL (Enterococcus faecium; microbial growth, broth dilution; NCTC7171).
`O=C(Nc1ccc(Oc2ccc3nc(NC(=O)c4ccco4)[nH]c3c2)cc1)Nc1cc(C(F)(F)F)ccc1F` gave an EC50 of 2510 nM (Trypanosoma brucei; parasite growth).
`C=CCCCCCCCCCCCC(O)CC(O)CO` (stereo not shown) gave an IC50 of greater than 200 µg/mL (Mycobacterium intracellulare; microbial growth, resazurin; ATCC23068).
`O=C(O)c1cccc(-n2c(/C=C/c3ccc(F)c(F)c3)nc3ccccc3c2=O)c1` has an MIC of greater than 128 µg/mL (Enterococcus faecium; microbial growth, broth dilution; NCTC7171).
`CC(C)=Cc1cccc2c1C(=NNc1ccc(S(N)(=O)=O)cc1)C(=O)N2` has an EC50 of 31.6 nM (Trypanosoma brucei; parasite growth).
With `O=C(O)c1cccc(-n2c(/C=C/c3ccc(Cl)cc3)nc3ccncc3c2=O)c1` the MIC was greater than 128 µg/mL (Enterococcus faecium; microbial growth, broth dilution; NCTC7171).
The MIC of `Oc1ccc(-c2nc(-c3ccc(Oc4ccccc4)cc3)no2)cc1` is reported as 2 µg/mL (≈ 6.05 µM) (Enterococcus faecium; microbial growth, broth dilution; 24 h).
For `N#CCNC(=O)c1ccc(-c2ccnc(Nc3ccc(N4CCOCC4)cc3)n2)cc1`, the IC50 was 550 nM (Plasmodium berghei; parasite growth, luciferase; human; liver stage).
For `N#Cc1ccc(/C=C/c2nc3ccccc3c(=O)n2-c2cccc(C(=O)NCc3cccnc3)c2)cc1`, the MIC was greater than 128 µg/mL (Enterococcus faecium; microbial growth, broth dilution; NCTC7171).
For `O=S(=O)(CCOCc1ccc(-c2ccc3ncnc(Nc4ccc(OCc5cccc(F)c5)c(Cl)c4)c3c2)o1)c1ccccc1`, the EC50 was 1580 nM (Trypanosoma brucei; parasite growth).
The MIC of `CC(=O)Oc1ccc(-n2c(/C=C/c3ccc([N+](=O)[O-])cc3)nc3ccccc3c2=O)cc1` is reported as 32 µg/mL (≈ 74.9 µM) (Enterococcus faecium; microbial growth, broth dilution; NCTC7171).
The MIC of `O=C(O)Cc1cccc(Oc2ccc(-c3noc(-c4ccc(O)cc4)n3)cc2)c1` is reported as greater than 32 µg/mL (Enterococcus faecium; microbial growth, broth dilution; 24 h).
`CC(=O)NCc1cccc(-n2c(/C=C/c3ccc(C#N)cc3)nc3ccccc3c2=O)c1` has an MIC of greater than 128 µg/mL (Enterococcus faecium; microbial growth, broth dilution; NCTC7171).
The MIC of `CC(C)Oc1c(NC(=O)c2ccc(NC(=O)c3ccc(NC(=O)[C@H](CC(N)=O)NC(=O)c4ccc(NC(=O)c5ccc(C#N)cn5)cc4)cc3)c(OC(C)C)c2O)ccc(C(=O)O)c1O` is reported as 0.5 µg/mL (≈ 0.564 µM) (Citrobacter freundii; microbial growth; DSM30039).
